For data set [1], the target named is T1, B1 bradykinin receptor (Homo sapiens, UniProt P46663).
T1 sequence (P46663 whole entry): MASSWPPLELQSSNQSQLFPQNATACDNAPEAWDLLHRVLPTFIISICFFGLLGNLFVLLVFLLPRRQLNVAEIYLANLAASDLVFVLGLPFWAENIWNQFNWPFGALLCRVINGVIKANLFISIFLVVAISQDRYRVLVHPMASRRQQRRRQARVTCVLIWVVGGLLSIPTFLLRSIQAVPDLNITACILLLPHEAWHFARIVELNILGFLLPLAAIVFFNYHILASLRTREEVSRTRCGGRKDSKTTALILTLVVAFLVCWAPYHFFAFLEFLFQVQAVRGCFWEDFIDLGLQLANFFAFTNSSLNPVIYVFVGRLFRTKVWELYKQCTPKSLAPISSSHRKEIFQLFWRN
The data set can be described thus: Displacement of [3H]DAK from human bradykinin B1 receptor expressed in CHO-D cells. It is filed as cell-based. (In general: Loss of bound radioactivity is the signal in a displacement assay; it reports binding, not function.)

In a further data set the target is T2, B2 bradykinin receptor (Homo sapiens, UniProt P30411).
T2 sequence (P30411 whole entry): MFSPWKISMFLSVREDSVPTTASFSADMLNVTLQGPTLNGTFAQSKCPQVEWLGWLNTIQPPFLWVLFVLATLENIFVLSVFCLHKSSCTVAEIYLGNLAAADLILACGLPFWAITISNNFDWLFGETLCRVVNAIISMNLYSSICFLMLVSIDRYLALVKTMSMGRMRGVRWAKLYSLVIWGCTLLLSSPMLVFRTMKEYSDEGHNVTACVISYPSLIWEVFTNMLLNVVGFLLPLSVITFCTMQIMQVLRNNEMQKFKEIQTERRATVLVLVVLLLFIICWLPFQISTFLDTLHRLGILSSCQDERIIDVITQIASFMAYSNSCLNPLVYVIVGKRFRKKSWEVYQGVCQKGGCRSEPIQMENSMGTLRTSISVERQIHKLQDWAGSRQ
Nature of the data set: Displacement of [3H]bradykinin from human bradykinin B2 receptor expressed in CHO-K1 cells. It is filed as cell-based.

For data set [2], the target named is T1, B1 bradykinin receptor. Nature of the data set: Antagonistic activity at human bradykinin B1 receptor expressed in CHO cells assessed as effect on DAK-mediated calcium mobilization. It is filed as functional, cell-based. The essentials:
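B1 receptor cDNA transfected into CHO cells; antagonist potency given as IC50 ± SEM with the number of determinations (n).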
Background: A change in cytosolic calcium serves as a functional read-out for many receptors and channels.

Data set [3] can be described thus: Clearance in rat at 10 mg/kg, sc. The data set is classed as ADME, organism-based. Further details: dose 10 mg/kg, route subcutaneous; call rule not given here. As to conditions: in vivo.
Data set [4] in a line: Volume of distribution in rat at 1 mg/kg, iv. The data set is classed as ADME, organism-based. Further details: dose 1 mg/kg, route intravenous. The conditions noted are these: in vivo, read-out: Vss.
Data set [5] can be described thus: Mean residence time in rat at 1 mg/kg, iv. The conditions noted are these: in vivo. Set-up: dose 1 mg/kg, route intravenous. The data set is classed as ADME, organism-based.
Data set [6] is described as follows: Bioavailability in rat at 10 mg/kg, sc. It is filed as ADME, organism-based. As to conditions: in vivo.
Data set [7] in a line: Cmax in rat at 10 mg/kg, sc. It is filed as ADME, organism-based. Set-up: dose 10 mg/kg, route subcutaneous. As to conditions: in vivo.
Data set [8] in a line: AUC (0-t) in rat at 1 mg/kg, iv. As to conditions: plasma. Further details: dose 1 mg/kg, route intravenous. It is filed as ADME, organism-based.
Data set [9] in a line: AUC (0-inf) in rat at 10 mg/kg, sc. It is filed as ADME, organism-based. Set-up: time infinity, dose 10 mg/kg, route subcutaneous. The conditions noted are these: plasma.
A short description of data set [10]: Tmax in rat at 10 mg/kg, sc. The data set is classed as ADME, organism-based. Set-up: dose 10 mg/kg, route subcutaneous. The conditions noted are these: in vivo.
Data set [11] deals with Rattus norvegicus. Nature of the data set: Reduction of exudates volume in rat reverse passive arthus model at 90 mg/kg, sc relative to control. The conditions noted are these: route subcutaneous. It is filed as functional. Further details: scale not given: the % may be the effect or the level left. The method in brief:
(§1)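 Reverse passive Arthus inflammation model in rats; drug given s.c. at 30, 60 or 90 mg/kg; exudate volume expressed relative to saline-treated animals and tested for statistical significance.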

The nature of data set [12]: Half life in rat at 1 mg/kg, iv. The data set is classed as ADME, organism-based. Set-up: dose 1 mg/kg, route intravenous. The conditions noted are these: in vivo.
Data set [13] is described as follows: AUC (0-t) in rat at 10 mg/kg, sc. It is filed as ADME, organism-based. Further details: dose 10 mg/kg, route subcutaneous. The conditions noted are these: plasma.
Data set [14] can be described thus: Half life in rat at 10 mg/kg, sc. The data set is classed as ADME, organism-based. Further details: dose 10 mg/kg, route subcutaneous. As to conditions: in vivo.
Data set [15] can be described thus: AUC (0-inf) in rat at 1 mg/kg, iv. The data set is classed as ADME, organism-based. Set-up: time infinity, dose 1 mg/kg, route intravenous. The conditions noted are these: plasma.
Data set [16] concerns Rattus norvegicus. Nature of the data set: Reduction of exudates volume in rat reverse passive arthus model at 30 mg/kg, sc relative to control. The data set is classed as functional. Further details: scale not given: the % may be the effect or the level left. As to conditions: route subcutaneous. The essentials: as §1
In data set [17] the test system is Rattus norvegicus. Nature of the data set: Relevant drug concentration for 5-6 hrs in rat at 90 mg/kg, sc. Further details: dose 90 mg/kg, route subcutaneous. The conditions noted are these: in vivo. It is filed as ADME, organism-based.
Another data set concerns Plasma. Nature of the data set: Fraction unbound in rat plasma. The data set is classed as ADME, cell-free.
In data set [18] the test system is Rattus norvegicus. Nature of the data set: Reduction of exudates volume in rat reverse passive arthus model at 60 mg/kg, sc relative to control. The data set is classed as functional. Further details: scale not given: the % may be the effect or the level left. As to conditions: route subcutaneous. The essentials: as §1
For data set [19], the system named is Rattus norvegicus. Nature of the data set: Reduction of exudates volume in rat carrageenan-induced pleurisy model at 90 mg/kg, sc relative to control. Further details: scale not given: the % may be the effect or the level left. The data set is classed as functional. As to conditions: route subcutaneous.
Data set [20] has as its system Rattus norvegicus. Nature of the data set: Reduction of edema formation in rat reverse passive arthus model at 3 mg/kg, po. As to conditions: in vivo. Further details: dose 3 mg/kg, route oral. The data set is classed as ADME, organism-based.

Each structure is given as a SMILES string.

As usually defined, the Ki is the dissociation constant of the complex between target and ligand, obtained from inhibition or displacement. The IC50 is the concentration that gives 50% inhibition. On to `CN1c2cc(CN3CCCCC3)ccc2[C@@H](NC(=O)C[C@@H](NS(=O)(=O)c2ccc3ccccc3c2)c2ccccc2)CS1(=O)=O`, for which the values for the inhibitory constant (Ki) at B1 bradykinin receptor [1] and at B2 bradykinin receptor were 1.3 nM and 35000 nM, respectively. In addition, the IC50 at B1 bradykinin receptor [2] is 10.7 nM.
Consider `O=C(C[C@@H](NS(=O)(=O)c1ccc2ccccc2c1)c1ccccc1)NC1CCc2cc(CCN3CCCCC3)ccc2C1` (stereo partly drawn), for which the IC50 on B1 bradykinin receptor [2] is 325 nM.
Same read-out and setting: the figure for `O=C(C[C@@H](NS(=O)(=O)c1ccc2ccccc2c1)c1ccccc1)NCCc1ccc(CN2CCCCC2)cc1` is 540 nM.
By CL/F is commonly meant clearance divided by bioavailability, as obtained after extravascular dosing. As usually defined, the MRT is the average time that molecules of a dose stay in the body. The Cmax is the peak of the concentration-time curve. For orientation: AUC(0-t) means the area under the concentration-time curve up to a stated or last time point. The AUC(0-inf) is the area under the concentration-time curve extrapolated to infinity. As a reminder, the Tmax is the time at which the peak concentration occurs. Usually half-life stands for how long it takes for the measured level to halve. Turning to `O=C(C[C@@H](NS(=O)(=O)c1ccc2ccccc2c1)c1ccccc1)N[C@@H]1CCOc2cc(CN3CCCCC3)ccc21`, the apparent clearance (CL/F) in [3] was 79.6 mL/min/kg. In addition, the Vd in data set [4] worked out at 7.43 L/kg. Also, in [5], the MRT was 1.5 h. Further, in [6], the bioavailability came to 106%. In data set [7], the peak level (Cmax) was 825 ng/mL. Also, the AUC(0-t) is 194 ng·h/mL in [8] and 1960 ng·h/mL in [13]. In addition, the AUC(0-inf) in data set [9] stood at 2090 ng·h/mL; in [15] it was 201 ng·h/mL. For the same molecule, the time to peak (Tmax) in [10] is 0.4 h. Moreover, the Activity with Rattus norvegicus [11] is 26%; in the data set on Rattus norvegicus [16] it was 14%; in the data set on Rattus norvegicus [18] it was 10%; with Rattus norvegicus [19], 22%. The results for the half-life in data set [12] and in data set [14] were 1.4 h and 2.2 h, respectively. This molecule also yielded a Ki on B2 bradykinin receptor greater than 50000 nM. The concentration with Rattus norvegicus [17] was found to be 125 nM. In the data set on Plasma, this molecule returned a Fu of 0.032.
On B1 bradykinin receptor [1], `C[C@@H](NC(=O)C[C@@H](NS(=O)(=O)c1ccc2ccccc2c1)c1ccccc1)c1ccc(CN2CCCCC2)cc1` displayed a Ki of 17 nM. For the same molecule, the 50% inhibitory concentration (IC50) on B1 bradykinin receptor [2] amounted to 302 nM.
For the molecule `CN1c2cc(CN3CCCCC3)ccc2[C@H](NC(=O)C[C@@H](NS(=O)(=O)c2ccc3ccccc3c2)c2ccccc2)CS1(=O)=O`, the Ki on B1 bradykinin receptor [1] amounted to 15.8 nM; at B2 bradykinin receptor, 16000 nM. In addition, the IC50 at B1 bradykinin receptor [2] is 14 nM.
Turning to `O=C(C[C@@H](NS(=O)(=O)c1ccc2ccccc2c1)c1ccccc1)N[C@H]1CCc2cc(CN3CCCCC3)ccc21`, the inhibition constant Ki at B1 bradykinin receptor [1] was 241 nM; at B2 bradykinin receptor, 13300 nM. Further, the IC50 on B1 bradykinin receptor [2] was found to be 183 nM.
On the same counts, the results for `O=C(CC(NS(=O)(=O)c1ccc2ccccc2c1)c1ccccc1)NCc1ccc(CN2CCCCC2)cc1` (racemic) are 382 nM, 56000 nM and 359 nM.
Consider `COc1ccc2c(c1)c(CC(=O)O)c(C)n2C(=O)c1ccc(Cl)cc1` [INDOMETHACIN], for which, in the data set with Rattus norvegicus [20], the Activity result is “Not Active”.
On to `O=C(C[C@@H](NS(=O)(=O)c1ccc2ccccc2c1)c1ccccc1)N[C@@H]1CCc2cc(CN3CCCCC3)ccc21`, for which the Ki was found to be 1.6 nM on B1 bradykinin receptor [1] and 49200 nM on B2 bradykinin receptor. The IC50 on B1 bradykinin receptor [2] was 5.6 nM.
For the molecule `O=C(C[C@H](NS(=O)(=O)c1ccc2ccccc2c1)c1ccccc1)NCc1ccc(CN2CCCCC2)cc1`, on B1 bradykinin receptor [2], the IC50 is greater than 4000 nM.
In the case of `O=C(C[C@@H](NS(=O)(=O)c1ccc2ccccc2c1)c1ccccc1)NCc1ccc(CN2CCCCC2)cc1`, the Ki at B1 bradykinin receptor [1] amounted to 132 nM. The IC50 on B1 bradykinin receptor [2] was found to be 447 nM.
Regarding `O=C(C[C@@H](NS(=O)(=O)c1ccc2ccccc2c1)c1ccccc1)N[C@H]1CCOc2cc(CN3CCCCC3)ccc21`, the Ki on B2 bradykinin receptor is greater than 20000 nM.

(Values after ChEMBL document CHEMBL1141368, “Identification of a nonpeptidic and conformationally restricted bradykinin B1 receptor antagonist with anti-inflammatory activity” (J Med Chem, 2007).)
